Test system: not listed separately
Test: Dissociation constant, pKa of the compound
Format: physicochemical
How it was run: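 pKa is a calculated value, not a measured one.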

Row | Structure (SMILES) | pKa
1 | CC1(C(F)F)NCCc2c1oc1cc(S(=O)(=O)c3cccc(F)c3)ccc21 (stereo unspecified) | 6.2
2 | O=S(=O)(c1cccc(F)c1)c1ccc2c3c(oc2c1)C1(CCOC1)NCC3 (racemic) | 7.5
3 | O=S(=O)(c1cccc(F)c1)c1ccc2c3c(oc2c1)C1(CCCOC1)NCC3 (stereo in doubt; 3) | 7.5
4 | COCC1(C)NCCc2c1oc1cc(S(=O)(=O)c3cccc(F)c3)ccc21 (stereo unspecified) | 7.5

Target: 5-hydroxytryptamine receptor 6 (Rattus norvegicus, UniProt P31388)
Test: Displacement of [3H]LSD from full length rat 5HT6 receptor
How it was run: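 Radioligand binding with [³H]LSD on membranes from cells expressing full-length rat 5-HT6R.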

Sequence of 5-hydroxytryptamine receptor 6 (Rattus norvegicus, UniProt P31388) (P31388 whole entry): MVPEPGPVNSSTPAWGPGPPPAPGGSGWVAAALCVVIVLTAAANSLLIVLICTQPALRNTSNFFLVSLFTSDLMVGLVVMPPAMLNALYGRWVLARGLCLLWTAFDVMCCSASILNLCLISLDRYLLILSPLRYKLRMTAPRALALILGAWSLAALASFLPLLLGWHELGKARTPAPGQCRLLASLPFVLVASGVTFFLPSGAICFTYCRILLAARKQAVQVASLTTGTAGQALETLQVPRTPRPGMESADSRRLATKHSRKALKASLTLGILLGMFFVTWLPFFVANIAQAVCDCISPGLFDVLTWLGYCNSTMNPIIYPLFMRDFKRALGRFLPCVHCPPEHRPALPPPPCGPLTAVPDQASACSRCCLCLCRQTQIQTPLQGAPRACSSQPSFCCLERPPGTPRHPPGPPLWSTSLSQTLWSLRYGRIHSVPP

Row | Structure (SMILES) | Ki [nM]
5 | CC1(C(F)F)NCCc2c1oc1cc(S(=O)(=O)c3cccc(F)c3)ccc21 (stereo unspecified) | 183
6 | O=S(=O)(c1cccc(F)c1)c1ccc2c3c(oc2c1)C1(CCOC1)NCC3 (racemic) | 132
7 | COCC1(C)NCCc2c1oc1cc(S(=O)(=O)c3cccc(F)c3)ccc21 (stereo unspecified) | 113

Target: T1, 5-hydroxytryptamine receptor 6 (Homo sapiens, UniProt P50406)
Test: Antagonist activity at human recombinant 5-HT6 receptor expressed human astrocytoma cells assessed as inhibition of 5-HT-induced cAMP accumulation after 10 mins preincubation by HTRF assay

T1 sequence (P50406 whole entry): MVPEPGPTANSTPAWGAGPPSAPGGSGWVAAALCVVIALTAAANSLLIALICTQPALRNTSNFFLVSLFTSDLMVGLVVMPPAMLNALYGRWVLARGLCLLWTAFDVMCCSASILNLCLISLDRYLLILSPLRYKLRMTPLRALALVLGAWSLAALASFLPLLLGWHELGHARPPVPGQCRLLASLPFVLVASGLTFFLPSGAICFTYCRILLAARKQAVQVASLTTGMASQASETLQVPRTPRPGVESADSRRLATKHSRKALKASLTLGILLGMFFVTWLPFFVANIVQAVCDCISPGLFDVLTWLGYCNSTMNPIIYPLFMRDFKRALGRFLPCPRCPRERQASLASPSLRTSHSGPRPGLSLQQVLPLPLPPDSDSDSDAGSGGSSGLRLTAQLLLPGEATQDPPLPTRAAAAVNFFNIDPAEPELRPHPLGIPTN

Row | Structure (SMILES) | IC50 [nM]
8 | O=S(=O)(c1cccc(F)c1)c1ccc2c3c(oc2c1)C1(CCOC1)NCC3 (racemic) | 32

Target: Voltage-gated inwardly rectifying potassium channel KCNH2 (Homo sapiens, UniProt Q12809)
Test: Inhibition of human ERG by patch express assay

Sequence of Voltage-gated inwardly rectifying potassium channel KCNH2 (Q12809 whole entry): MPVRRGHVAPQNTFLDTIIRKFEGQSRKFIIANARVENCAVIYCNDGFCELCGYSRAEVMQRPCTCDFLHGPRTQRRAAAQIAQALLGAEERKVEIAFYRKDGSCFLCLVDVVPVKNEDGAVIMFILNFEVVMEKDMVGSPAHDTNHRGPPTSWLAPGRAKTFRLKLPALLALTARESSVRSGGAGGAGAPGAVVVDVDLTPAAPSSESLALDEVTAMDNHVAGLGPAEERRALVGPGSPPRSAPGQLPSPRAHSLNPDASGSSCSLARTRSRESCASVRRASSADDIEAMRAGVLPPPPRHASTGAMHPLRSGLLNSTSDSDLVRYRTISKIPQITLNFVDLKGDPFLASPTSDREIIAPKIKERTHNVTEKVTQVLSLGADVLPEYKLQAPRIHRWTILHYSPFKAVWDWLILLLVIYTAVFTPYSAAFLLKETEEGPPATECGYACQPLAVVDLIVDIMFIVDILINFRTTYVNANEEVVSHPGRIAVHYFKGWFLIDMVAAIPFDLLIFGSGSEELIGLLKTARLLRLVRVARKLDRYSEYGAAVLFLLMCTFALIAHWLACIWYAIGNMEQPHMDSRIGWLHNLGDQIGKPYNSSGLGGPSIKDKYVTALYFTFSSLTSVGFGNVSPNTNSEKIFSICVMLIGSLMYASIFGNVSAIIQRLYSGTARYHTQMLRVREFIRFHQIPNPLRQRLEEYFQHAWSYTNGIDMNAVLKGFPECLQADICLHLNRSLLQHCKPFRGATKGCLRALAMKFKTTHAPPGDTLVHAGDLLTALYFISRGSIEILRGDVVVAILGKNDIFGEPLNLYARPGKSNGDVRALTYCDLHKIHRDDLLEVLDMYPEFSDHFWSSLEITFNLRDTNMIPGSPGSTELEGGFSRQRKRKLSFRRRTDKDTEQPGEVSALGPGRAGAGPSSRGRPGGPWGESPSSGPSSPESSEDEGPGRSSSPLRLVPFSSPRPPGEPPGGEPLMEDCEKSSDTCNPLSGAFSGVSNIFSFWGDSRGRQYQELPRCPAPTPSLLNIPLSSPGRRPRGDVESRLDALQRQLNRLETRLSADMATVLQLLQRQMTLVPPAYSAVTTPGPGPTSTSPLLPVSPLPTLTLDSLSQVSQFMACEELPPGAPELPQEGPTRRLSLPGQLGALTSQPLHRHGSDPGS

Row | Structure (SMILES) | IC50 [µM]
9 | O=S(=O)(c1cccc(F)c1)c1ccc2c3c(oc2c1)C1(CCCOC1)NCC3 (stereo in doubt; 3) | 9.6

Target: T1, 5-hydroxytryptamine receptor 6
Test: Displacement of [3H]LSD from full length human 5HT6 receptor
How it was run: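 Radioligand binding with [³H]LSD on membranes from cells expressing full-length human 5-HT6R.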

Row | Structure (SMILES) | Ki [nM]
10 | O=S(=O)(c1cccc(F)c1)c1ccc2c3c(oc2c1)C1(CCOC1)NCC3 (racemic) | 22.3
11 | COCC1(C)NCCc2c1oc1cc(S(=O)(=O)c3cccc(F)c3)ccc21 (stereo unspecified) | 18

— ChEMBL document CHEMBL1933007, “Novel brain penetrant benzofuropiperidine 5-HT₆ receptor antagonists” (Bioorg Med Chem Lett, 2012)
